According to PMC3684861 (European journal of nuclear medicine and molecular imaging, 2011):

Key:
[1] = cited from earlier work
[2] = system: EMT6 and EMT6Ar1.0 tumour sections (Pgp); assay: In vitro autoradiography on tumour sections; assay type: binding, mouse; details: for binding in EMT6Ar1.0 tumours compared to EMT6 tumours: radiotracer alone, 30 min incubation, 10 μm tumour slices
How it was run: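 Frozen tumours from imaged mice were cut into 10 μm cryostat sections at −12°C, with 3 consecutive sections. Sections were thawed, preincubated in PBS, then incubated 30 min with ¹¹C-labelled Pgp radiotracer (about 20 MBq), alone or with unlabelled inhibitor (10 μM). They were washed in 20% (v/v) ethanol/PBS and distilled water, air-dried, exposed to a phosphor screen and scanned at 600 dpi.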

[3] = system: Pgp at the BBB (whole brain); assay: Small-animal PET, whole brain as reference region for Pgp modulation at the BBB; assay type: in vivo, mouse; details: for tumoural activity uptake relative to brain activity uptake: scan 1, before unlabelled tariquidar; for brain AUC0-60 in scan 2 relative to scan 1: whole brain, scan 2 at 2 h after unlabelled tariquidar 15 mg/kg i.v.
[4] = system: Pgp overexpressing EMT6Ar1.0 tumours; assay type: in vivo, mouse
[5] = system: EMT6 tumours; assay type: in vivo, mouse; details: scan 2, 2 h after unlabelled tariquidar 15 mg/kg i.v.
[6] = system: EMT6Ar1.0 tumours; assay: Static [18F]FDG PET, EMT6Ar1.0 tumours; assay type: in vivo, mouse; details: 10 min static PET scan at 60 min after injection
How it was run: (§1)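 Female athymic NMRI-Foxn1^nu mice (6-8 weeks) had EMT6 and EMT6Ar1.0 cells (3-5 × 10⁵) injected subcutaneously into opposite upper flanks. At about 130 mm³ tumour size, mice (n=7) under isoflurane at about 37°C received [¹⁸F]FDG (6±3 MBq) i.v. A 10 min static microPET scan was taken at 60 min. Tumour ROIs were outlined manually, with SUV = (radioactivity/cm³ ÷ injected radioactivity) × body weight.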

[7] = system: EMT6 tumours; assay: Static [18F]FDG PET, EMT6 tumours; assay type: in vivo, mouse; details: 10 min static PET scan at 60 min after injection
How it was run: as §1

[8] = system: EMT6Ar1.0 cells; assay: In vitro cytotoxicity assay, EMT6Ar1.0 cells; assay type: cell-based, mouse; details: tariquidar ≥0.1 μM, 48 h, culture medium containing doxorubicin
How it was run: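 The Pgp-overexpressing line was derived from EMT6 cells by culture under increasing doxorubicin concentrations and kept at 37°C, 5% CO₂. Cells were exposed to increasing test compound concentrations (0.01 to 10 μM) in their own culture medium for 48 h. Survival was expressed relative to control cells.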

[9] = system: EMT6 cells; assay: In vitro cytotoxicity assay, EMT6 cells; assay type: cell-based, mouse; details: tariquidar 0.01 to 10 μM, 48 h
How it was run: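 EMT6 cells were grown as monolayers in Waymouth's MB 752/1 with 2.4 mM L-glutamine, 15% heat-inactivated FBS and penicillin/streptomycin at 37°C, 5% CO₂. Cells were exposed to increasing test compound concentrations (0.01 to 10 μM) in their culture medium for 48 h. Survival was expressed relative to control cells.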

[10] = cited from earlier work; remark: listed apart in the source
[11] = system: Pgp at the BBB; details: tariquidar dose 15 mg/kg; cited from earlier work

4-[^18F]fluoropaclitaxel [reference compound]
metabolism in vivo [1]: extensively metabolised

COc1ccc(CCN([11CH3])CCC[C@](C#N)(c2ccc(OC)c(OC)c2)C(C)C)cc1OC [(R)-[^11C]verapamil, reference compound]
radiotracer binding after co-incubation ([2]; both tumours, co-incubation with unlabelled tariquidar, elacridar or verapamil (10 μM)): no significant reduction | binding in EMT6Ar1.0 tumours compared to EMT6 tumours [2]: 1.3 times

COc1cc2c(cc1OC)CN(CCc1ccc(NC(=O)c3cccc4c(=O)c5cccc(OC)c5[nH]c34)cc1)CC2 [[^11C]elacridar]
tumoural activity uptake relative to brain activity uptake [3]: 2 to 3 times | brain AUC0-60 in scan 2 relative to scan 1 [3]: 3.5±0.4 times | binding in EMT6Ar1.0 tumours compared to EMT6 tumours [2]: 2.1 times | metabolism in vivo [1]: hardly metabolised

COc1cc2c(cc1OC)CN(CCc1ccc(NC(=O)c3cc(OC)c(OC)cc3NC(=O)c3cnc4ccccc4c3)cc1)CC2 [[^11C]tariquidar]
higher retention in EMT6Ar1.0 tumours than in EMT6 tumours ([4]; PET, AUC0-60): 50% | mean AUC0-60±SD of tumour time-activity curve (SUV) ([4]; scan 2, 2 h after unlabelled tariquidar 15 mg/kg i.v., EMT6Ar1.0 tumours): 45.6 ± 4.8 min | mean AUC0-60±SD of tumour time-activity curve (SUV) [5]: 31.7 ± 7.9 min | tumoural activity uptake relative to brain activity uptake [3]: 2 to 3 times | brain AUC0-60 in scan 2 relative to scan 1 [3]: 2.4±0.3 times | binding in EMT6Ar1.0 tumours compared to EMT6 tumours [2]: 4.3 times | metabolism in vivo [1]: hardly metabolised

OC[C@H]1OC(O)[C@H]([18F])[C@@H](O)[C@@H]1O (some centres unmarked) [[^18F]FDG]
mean tumoural SUV±SD [6]: 2.45±0.75 | mean tumoural SUV±SD [7]: 1.86±0.49

COc1cc2c(cc1OC)CN(CCc1ccc(NC(=O)c3cc(OC)c(OC)cc3NC(=O)c3cnc4ccccc4c3)cc1)CC2 [tariquidar, Tariquidar dimesylate]
cell survival rate [8]: < 5 % of control cells | effect on cell survival [9]: no effect | terminal elimination half-life [10]: 26 h | inhibition of Pgp at the BBB [11]: complete inhibition
